Data on seven compounds can be found in ChEMBL document CHEMBL5149993, “Rational Design of Photochromic Analogues of Tricyclic Drugs” (J Med Chem, 2021).

pIC50, pKi: −log10 of the molar value. Active and inactive are the calls of the source. The calls are words filed in the database; no cut-off is given here.

The nature of data set [1]: Displacement of [3H]-QNB from Wistar rat brain membrane mAChR incubated for 30 mins by radioligand competitive binding assay. Format: cell membranes. The method, boiled down:
(§1)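 Female Wistar rat cortex membranes (30 μg protein) in tris-HCl with 6 mM MgCl₂, 200 pM [³H]QNB (Kd 40 pM), ligands from 1 or 10 nM to 300 μM; 30 min at 37 °C equilibrium. Filtration through GF/C filters, scintillation counting. Nonspecific binding defined with 2 μM atropine. One-site competitive fits gave IC50 and Ki; n = 4 per isomer, n = 2 for reference.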
For orientation: In a radioligand displacement assay an active substance lowers the binding of a labelled ligand.

Data set [2] addresses T1, Muscarinic acetylcholine receptor M1 (Homo sapiens) (UniProt P11229).
T1 sequence (whole entry): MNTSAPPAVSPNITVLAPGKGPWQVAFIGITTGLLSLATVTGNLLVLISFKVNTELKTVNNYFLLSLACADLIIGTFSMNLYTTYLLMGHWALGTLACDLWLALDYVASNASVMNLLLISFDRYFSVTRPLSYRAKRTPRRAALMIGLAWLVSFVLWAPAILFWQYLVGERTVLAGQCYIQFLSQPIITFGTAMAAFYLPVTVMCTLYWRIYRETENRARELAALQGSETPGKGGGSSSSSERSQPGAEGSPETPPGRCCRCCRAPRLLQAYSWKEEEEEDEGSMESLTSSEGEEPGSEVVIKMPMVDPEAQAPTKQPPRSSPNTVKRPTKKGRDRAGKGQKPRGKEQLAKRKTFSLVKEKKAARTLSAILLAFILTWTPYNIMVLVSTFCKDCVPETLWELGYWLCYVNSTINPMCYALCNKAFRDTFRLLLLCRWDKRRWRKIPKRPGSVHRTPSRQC
Nature of the data set: Antagonist activity at human M1 mAChR receptor expressed in HEK cells assessed as reduction in total cell response at 100 uM by real-time calcium imaging method relative to control. Format: functional, cell-based. Set-up: scale not given: the % may be the effect or the level left. Summed up:
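tsA201 cells transiently transfected with human M1 (± R-GECO1), used 48–72 h post-transfection. OGB-1 AM loading at 10 μM final, 30 min, 37 °C; HEPES bath pH 7.4 with 2 mM CaCl₂. Test at 100 μM against 0.5 μM ACh; cis formed by 2 min 365 nm pre-illumination or continuous 460 nm light. Responses normalized to 0.5 μM ACh maximum; Wilcoxon signed rank test.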

Data set [3] can be described thus: Thermal stability of the compound assessed as half life. In kind it is physicochemical.
The nature of data set [4]: Displacement of [3H]-QNB from Wistar rat brain membrane mAChR assessed as inhibition constant incubated for 30 mins by radioligand competitive binding assay. Format: cell membranes. Summed up: as §1
The test system of another data set is Cardiac atrium. Nature of the data set: Anticholinergic activity in isolated CD1 mouse CCh-induced bradycardia atrium assessed as recovery of CCh-indued contraction frequency at 100 uM. Format: functional, tissue-based. The method, boiled down: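 Right atria from CD1 male mice, 10–12 weeks, in carbogenated Krebs, pH 7.4, under 0.2 g tension. Isometric recording of spontaneous contractions after 5–10 min equilibration. Bradycardia induced with CCh 10⁻⁶ M; test compound then added and beats/min measured.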

Data set [5] concerns the target T2, Muscarinic acetylcholine receptor M1 (Homo sapiens, UniProt P11229).
T2 sequence (P11229 whole entry): T1 sequence (whole entry)
Nature of the data set: Displacement of [3H]-pirenzepine from human recombinant M1 receptor expressed in CHO cells incubated for 60 mins by topcount scintillation counter method. Format: cell-based. The method, boiled down:
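Membranes from CHO cells with human M1 (45 μg protein), 2 nM [³H]pirenzepine (Kd 13 nM), 60 min at 22 °C. Nonspecific binding with 1 μM atropine. GF/B filtration, scintillation counting. Tested at 1, 10 and 100 μM after 30 min 365 nm irradiation of DMSO stock; % inhibition, duplicate.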

In data set [6] the target is Muscarinic acetylcholine receptor M2 (human) (UniProt P08172). The experiment in a line: Displacement of [3H]AF-DX384 from human recombinant M2 receptor expressed in CHO cells by topcount scintillation counter method.

With `CN1CCN(CC(=O)Nc2ccccc2/N=N/c2ccccc2)CC1.Cl.Cl`, the pIC50 – broadly, the negative decadic logarithm of the IC50, by convention in mol/L – in data set [1] is 5.00. For the same compound, the Activity in data set [2] (filed as antagonist) stood at 64%. Moreover, the half-life – broadly, how long it takes for the measured level to halve – in data set [3] came to 3.03 h. In addition, in data set [4], the negative-log Ki (pKi) (as a rule, −log10 of the Ki, conventionally taken in molar units) is 5.77.
In the case of `CN1CCN(CC(=O)Nc2ccccc2/N=N/c2cccnc2)CC1.Cl.Cl`, the negative-log IC50 (pIC50) in data set [1] is 4.42. For the same compound, the half-life in data set [3] was 1.18 h. For the same compound, the pKi in data set [4] is 5.19.
The compound `CN1CCN(CC(=O)Nc2ccccc2/N=N\c2cccnc2)CC1.Cl.Cl` gave a pIC50 in data set [1] of 4.38. Also, in data set [3], the half-life is 1.18 h. Also, in data set [4], the pKi was 5.15.
Take `CN1CCN(CC(=O)Nc2ccccc2/N=N\c2ccc(N(C)C)cc2)CC1`: the pIC50 in data set [1] is 4.49. For the same compound, the Activity in data set [2] was 14%. Further, the pKi in data set [4] is 5.28.
Turning to `CN1CCN(CC(=O)N2c3ccccc3C(=O)Nc3cccnc32)CC1`, the result in the data set on Cardiac atrium was Active.
For the compound `CN1CCN(CC(=O)Nc2ccccc2/N=N\c2ccccc2)CC1.Cl.Cl`, the pIC50 in data set [5] is 5.72; in data set [1], 5.04; in data set [6] it was 4.55. The Activity in data set [2] (filed as antagonist) was determined as 73%. Also, the result with Cardiac atrium was Active. Besides, the half-life in data set [3] came out at 3.03 h. The pKi in data set [4] is 5.82.
Compound `CN1CCN(CC(=O)Nc2ccccc2/N=N/c2ccc(N(C)C)cc2)CC1` had a pIC50 in data set [1] of 4.48. The negative logarithm of the Ki (pKi) in data set [4] was 5.28.
